Compound activity: PubChem BioAssay, several laboratories
HSF1 inh: HSF1 inhibition. NIH3T3-HGL HSE-luciferase, MG132-induced, luminescence 8 h; active compounds read low. activity change, negative = inhibition, % at 7.5 µM (by protocol). actives 0.77% (n = 300,000). AID 2098;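 active = more than half of replicate wells show activity change below -50%, luminescence cut by over half; inconclusive = some wells, but at most half, below -50%; inactive = no replicate well below -50%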;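 note: luciferase reports HSF-1 transcriptional activity via heat shock element; 0% = median of DMSO wells and -100% = zero luminescence signal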
T cruzi repl: blocks replication of Trypanosoma cruzi | inhibition, % (no concentration beside the values) | actives 1.4% (n = 300,000) | T. cruzi beta-gal in NIH3T3, luminescence, 90 h;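 active = mean inhibition across valid replicates above about 55%, limit read from the data; inconclusive = mean below that limit but half or more replicates reach it; inactive = mean below it, under half of replicates reach it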;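 note: signal also drops with host cell toxicity which is not excluded here; 0% = plate median of DMSO wells and 100% = zero luminescence signal; higher percent means less beta-gal luminescence so fewer parasites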
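assay system = mouse NIH/3T3 fibroblasts infected with β-gal-expressing T. cruzi Tulahuen C4 | input = 5,000 NIH/3T3 host cells per well | buffer or medium = DMEM plus 2% FBS | timing = 3 h host attachment, then at least 90 h co-culture | measured by = GalScreen luminescence, 60 min | evaluation = luminescence reflecting intracellular parasite burden, expressed as percent inhibition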
GPR7 antag: antagonists of human GPR7 (neuropeptides B/W receptor 1). P48145. GPR7-expressing cells, fluorescence antagonist assay. inhibition, % at 4.4 µM. actives 1.1% (n = 290,000). AID 1861; in the data active = inhibition above about 16%, passing the limit was not always enough;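 note: cells stimulated with the agonist NPW; 0% = agonist with vehicle and 100% = vehicle without agonist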
Target sequence (P48145 whole entry, looked up): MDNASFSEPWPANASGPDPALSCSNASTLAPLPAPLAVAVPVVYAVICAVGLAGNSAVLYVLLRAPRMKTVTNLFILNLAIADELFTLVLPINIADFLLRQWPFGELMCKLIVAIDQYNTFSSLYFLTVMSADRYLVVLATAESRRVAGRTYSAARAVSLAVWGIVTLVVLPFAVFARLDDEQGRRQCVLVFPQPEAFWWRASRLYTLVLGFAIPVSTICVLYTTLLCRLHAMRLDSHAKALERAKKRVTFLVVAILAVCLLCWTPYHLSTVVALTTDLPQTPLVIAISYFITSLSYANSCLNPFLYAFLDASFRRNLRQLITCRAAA
HSF-1 act: increases HSF-1 driven luciferase reporter signal; NIH3T3-HGL HSF-1 luciferase reporter, MG132, 8 h; 100% = twice DMSO control signal; activation, % at 9 µM; actives 1.7% (n = 300,000); AID 504408;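 active = mean replicate activation of at least 50% with a set share of replicates each reaching 50%; inconclusive = only one of those two conditions met; inactive = mean below 50% and too few replicates reaching it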;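 note: 0% = median of the neutral control wells and 100% = twice that signal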
Jurkat NFkB inh: lowers PMA/ionomycin-induced NF-kB signal in Jurkat cells; PMA/ionomycin-induced NF-kB luciferase reporter, luminescence; actives 0.53% (n = 330,000); inhibition, % at 4 µM; in the data active = inhibition above about 50%
697 NFkB inh: lowers PMA/ionomycin-induced NF-kB signal in 697 B cells. 697 B-cell NF-kB luciferase reporter, 16 h. inhibition, % at 4 µM. actives 0.33% (n = 330,000). AID 435022; in the data active = inhibition above about 35%
Jurkat NFkB conf: inhibitors of the PMA/ionomycin-induced NF-kB reporter in Jurkat cells, retest; shares compounds with Jurkat NFkB inh; Jurkat NF-kB luciferase, 16 h; inhibition, % at 4 µM; actives 27% (n = 2,700);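 active = inhibition reaching about 45% at 4 µM in either replicate, limit read from the data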;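 note: plate controls were PMA/ionomycin stimulated DMSO wells for no effect and unstimulated DMSO wells for full effect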
Starred values were filed as active, the others as inactive; ? = inconclusive; . = no result given. Hits are enriched below; roughly 4.8% of the tested compounds scored in any of these assays.

SMILES | HSF1 inh | T cruzi repl | GPR7 antag | HSF-1 act | Jurkat NFkB inh | 697 NFkB inh | Jurkat NFkB conf
CCCCSc1nsc(NC(C)=O)n1 | 19 | 47 | -15 | 38 | -81 | -103 | .
CC1(C)CC(=O)C/C(=N/NC(=O)COc2ccc(Cl)cc2Cl)C1 | 6 | 8 | -13 | 5 | 7 | 10 | .
O=C(NCCS(=O)(=O)N1CCC2(CC1)OCCO2)c1ccccc1 | 0 | -4 | . | -5 | 21 | -9 | .
CCCC(=O)Nc1nc2ccc(S(=O)(=O)N3CCCCC3)cc2s1 | -13 | -56 | 4 | -8 | 52* | -49 | 49
Oc1ccc(NC(=S)N=Nc2c(O)[nH]c3ccc(Br)cc23)cc1 | -4 | -48 | -4 | -2 | 6 | 2 | .
CC(=O)c1ccc(N2CCN(S(=O)(=O)c3ccc4c(c3)CC(C)N4C(=O)C3CC3)CC2)cc1 (stereo not given) | -1 | -14 | -1 | 9 | 58* | -10 | 40
Cc1cccc(C(=O)NN2S(=O)(=O)c3ccccc3S2(=O)=O)c1 | -3 | -5 | -6 | 1 | 13 | 8 | .
CCN(CC)CCNC(=O)c1ccc(NC(=O)COc2ccc3c(c2)CCC3)cc1 | . | . | . | . | -16 | 2 | .
COc1ccc(CCNC(=O)C(=O)NCC2OCCN2C(=O)c2ccc(Cl)cc2)cc1 (stereo not given) | 6 | 8 | -16 | 2 | -14 | 10 | .
Cc1cccc(C(=O)NNC(=O)c2ccc(NS(=O)(=O)c3cccs3)cc2)c1C | . | . | . | . | -13 | 6 | .
COc1cccc(N=Nc2ccc(O)c3ncccc23)c1 | 53 | 34 | -11 | 90* | 70* | -79 | 15
CCOC(=O)c1sc(=NC(=O)c2ccc(F)cc2)n(C)c1C | 15 | 2 | -5 | 14 | -154 | -198 | -121
CCN(CC)c1ccc2c(cc1=O)[C@@H](NC)CCc1cc(OC)c(OC)c(OC)c1-2 | -12 | 35 | 21 | 7 | 60* | -3 | 3
CCOC(=O)c1ccc(-c2c(-c3cc(OC)c(OC)c(OC)c3)noc2C)cc1F | -16 | 27 | 18 | -34 | 57* | -38 | 36
CCOc1ccc(-c2[nH]ncc2-c2ccc(OC)c(OC)c2)c(O)c1 | . | . | -4 | . | 63* | -57 | 57*
Cc1ccc(C(=O)CSC2=C(C#N)C(c3ccco3)C3=C(CCCC3=O)N2)cc1 (stereo not given) | 16 | 32 | 4 | 27 | 67* | -84 | 44
COc1cc(/C=C(\C#N)c2nc3ccc(C)cc3[nH]2)cc([N+](=O)[O-])c1O | . | . | -3 | . | . | . | .
CCc1ccc(-c2cn(C3CCCCC3)c(=S)[nH]2)cc1 | 12 | 18 | -3 | 21 | -80 | -36 | .
O=C(Nc1ccc2oc(=O)ccc2c1)c1cc2ccccc2o1 | 29 | -2 | 12 | 46 | -95 | -64 | .
O=c1c2ccccc2oc2cc(-c3ccc(CN4CCOCC4)cc3)ccc12 | . | . | . | . | -151 | -223 | -67
O=C(NCCOc1ccc(F)cc1)c1ccccc1SCc1ccccc1 | -2 | 23 | 7 | 19 | -14 | -42 | .
CN1CCN(c2ccc([N+](=O)[O-])cc2C(=O)c2ccc(Br)cc2)CC1 | -8 | -15 | 4 | -4 | 73* | -31 | 26
C#Cc1ccc([C@@H]2C=C(C(=O)N3CCN(Cc4ccccc4)CC3)O[C@H](OCCCCO)C2)cc1 | 4 | 52 | -5 | -5 | 80* | -18 | 43
O=C(c1ccc(F)cc1F)C1CCN(c2ccc([N+](=O)[O-])cn2)CC1 | 11 | 7 | 7 | ? | 86* | -44 | 29
Cc1cc(C)c2nc(C)cc(N/N=C/c3ccc(O)cc3)c2c1 | 9 | 64* | -11 | 11 | 98* | -7 | 81*
SMILES | HSF1 inh | T cruzi repl | GPR7 antag | HSF-1 act | Jurkat NFkB inh | 697 NFkB inh | Jurkat NFkB conf
O=C(N/N=C/c1cc(Br)ccc1O)c1ccncc1 | 1 | 21 | -6 | -4 | 14 | -35 | .
O=C(COc1ccc(Cl)cc1)NCc1ccncc1 | -3 | -17 | -9 | 5 | -6 | -9 | .
COC(=O)CCC(=O)NC(=S)Nc1sc(C)c(C)c1C(N)=O | -14 | -27 | 13 | 0 | 65* | -41 | 50*
COc1cc(NC(=O)c2cc(-c3ccc4c(c3)OCO4)on2)cc(OC)c1OC | -2 | 59* | -8 | -8 | 66* | 4 | 25
COc1c([N+](=O)[O-])c(=O)n(-c2ccccc2)c2ccccc12 | -23 | 5 | 2 | -42 | 5 | 2 | .
CCN1CCN(c2nc(N(C)c3ccccc3)nc(N)c2[N+](=O)[O-])CC1 | -3 | 31 | -17 | 3 | -5 | 0 | .
CC(=O)c1cc(-c2ccccc2)n(CCC(=O)NC2CCCC2)c1C | 6 | -7 | -4 | -11 | 7 | 15 | .
CCC(=O)N(C1=C(NC(C)C)C(=O)c2ccccc2C1=O)C(C)C | -11 | -8 | -11 | -32 | 7 | -1 | .
CC(C)(C)c1ccc(-n2ncc3c2CCCC3NC(=O)CCN2CCCC2=O)cc1 (stereo not given) | -5 | -21 | 6 | -12 | 44 | -25 | .
CC1=C([N+](=O)[O-])C(c2ccccc2)C2=C(N1)c1ccccc1C2=O (stereo not given) | 38 | 12 | 15 | 57* | 61* | 17 | 47*
CC(C)(C)c1csc(Sc2ccc([N+](=O)[O-])cn2)n1 | -1 | -49 | 2 | 3 | 81* | 4 | 40
O=C(Nc1cccc(C(F)(F)F)c1)C1CCCO1 (stereo not given) | 1 | -21 | -10 | 10 | 2 | -9 | .
O=C(Nc1nc2c(F)cc(F)cc2s1)C1CCN(C(=O)c2ccc(F)cc2)CC1 | 10 | 14 | . | 27 | -24 | -28 | .
O=C(O)/C=C/c1ccc2ccccc2n1 | -2 | 5 | -5 | -6 | 2 | 0 | .
COc1ccccc1/C=N/NS(=O)(=O)c1ccccc1 | -3 | 3 | 1 | 14 | 91* | -20 | 9
CCn1cc(C(=O)NCc2ccco2)c(=O)c2cc(S(=O)(=O)N3CCCCCC3)ccc21 | 3 | -20 | -7 | 29 | 21 | 18 | .
CCOc1ccc(-c2nc3scc(-c4cccs4)c3c(=O)[nH]2)cc1 | 2 | -8 | -2 | 12 | -34 | -15 | .
O=C(N[C@@H](Cc1ccccc1)C(=O)CCl)OCc1ccccc1 | . | . | . | . | 83* | -37 | 48*
Cc1cccc(C(=O)OCC(=O)N(C)c2ccccc2)c1C | -3 | -3 | -1 | -6 | 1 | 8 | .
Cc1nn(-c2ccccc2Cl)c(Cl)c1/C=N/Nc1nc2ccccc2s1 | -84* | 5 | -1 | -86 | 67* | -223 | 86*
